# Key:
# Nonstructural protein 5A = biological target: T1, Nonstructural protein 5A (Hepatitis C virus, UniProt Q5L478); test: Inhibition of NS5A in HCV genotype 6a; set-up: species or system Hepatitis C virus subtype 6a
# T1 sequence (Q5L478 whole entry): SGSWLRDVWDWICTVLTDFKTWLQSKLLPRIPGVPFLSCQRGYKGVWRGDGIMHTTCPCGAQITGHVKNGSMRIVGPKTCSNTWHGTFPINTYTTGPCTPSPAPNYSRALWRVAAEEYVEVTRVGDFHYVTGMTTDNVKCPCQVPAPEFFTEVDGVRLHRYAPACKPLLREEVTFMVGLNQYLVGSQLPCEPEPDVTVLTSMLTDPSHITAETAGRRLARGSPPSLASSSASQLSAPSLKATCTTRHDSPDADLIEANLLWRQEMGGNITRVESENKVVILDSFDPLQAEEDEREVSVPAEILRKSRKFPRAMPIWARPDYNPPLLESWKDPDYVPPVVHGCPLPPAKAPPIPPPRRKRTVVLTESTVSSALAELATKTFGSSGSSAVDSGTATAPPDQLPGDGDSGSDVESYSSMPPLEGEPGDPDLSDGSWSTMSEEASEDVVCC
# [1] = biological target: T2, Nonstructural protein 5A (Hepatitis C virus) (UniProt Q5L478); test: Potency index, ratio of ombitasvir IC50 to compound IC50 for inhibition of NS5A in HCV genotype 3a infected in human HuH7 replicon cells expressing HCV genotype 1b chimeric replicon; format: cell-based; conditions: Hepatitis C virus subtype 3a
# T2 sequence (whole entry): T1 sequence (Q5L478 whole entry)
# [2] = biological target: T2, Nonstructural protein 5A (Hepatitis C virus); test: Potency index, ratio of ombitasvir IC50 to compound IC50 for inhibition of NS5A in HCV genotype 6a infected in human HuH7 replicon cells expressing HCV genotype 1b chimeric replicon; format: cell-based; conditions: Hepatitis C virus subtype 6a
# Mus musculus [3] = test: Toxicity in ICR mouse assessed as body weight at 150 mg/kg, po administered via gavage once daily for 14 days (reference value: 25.8 +/- 3.5 g); format: organism-based; conditions: in vivo, 336 h
# Mus musculus [4] = test: Toxicity in ICR mouse assessed as effect on food consumption at 150 mg/kg, po administered via gavage once daily for 14 days; format: organism-based; conditions: in vivo, 336 h
# In short: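 ICR mice, 5 male + 5 female per group, gavage once daily for 14 days, vehicle control; food intake recorded on day 1 of dosing and then twice weekly, with daily clinical observation.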
# Mus musculus [5] = test: Toxicity in ICR mouse assessed as WBC count at 150 mg/kg, po administered via gavage once daily for 14 days (reference value: 7.03 +/- 1.56 10^9/L); format: organism-based; conditions: in vivo, 336 h
# In short: (§1)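 ICR mice, 5 males + 5 females per group, dosed by gavage once daily at 150 mg/kg (20 ml/kg) or vehicle for 14 days; killed after the 14th dose; blood from abdominal aorta under ether anaesthesia for hematology and clinical chemistry; mean ± SD, n = 10.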
# Mus musculus [6] = test: Toxicity in ICR mouse assessed as platelet count at 150 mg/kg, po administered via gavage once daily for 14 days (reference value: 1260.3 +/- 137.87 10^9/L); format: organism-based; conditions: in vivo, 336 h
# In short: (§2)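 Haematology on abdominal aortic blood taken at necropsy under ether anaesthesia after 14 daily gavage doses (20 ml/kg) in ICR mice, 5 per sex per group, vehicle control. Parameters: WBC, RBC, haemoglobin, platelets, reticulocyte ratio and differential leukocyte counts; mean ± SD, n = 10.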
# Mus musculus [7] = test: Toxicity in ICR mouse assessed as neutrophil level in serum at 150 mg/kg, po administered via gavage once daily for 14 days (reference value: 27.74 +/- 16.27%); format: organism-based; conditions: in vivo, 336 h; in short: as §2
# Mus musculus [8] = test: Toxicity in ICR mouse assessed as lymphocyte level in serum at 150 mg/kg, po administered via gavage once daily for 14 days (reference value: 57.65 +/- 13.53%); format: organism-based; conditions: in vivo, 336 h; in short: as §2
# Mus musculus [9] = test: Toxicity in ICR mouse assessed as monocyte level in serum at 150 mg/kg, po administered via gavage once daily for 14 days (reference value: 12.93 +/- 3.61%); format: organism-based; conditions: in vivo, 336 h; in short: as §2
# Mus musculus [10] = test: Toxicity in ICR mouse assessed as basophil level in serum at 150 mg/kg, po administered via gavage once daily for 14 days (reference value: 0.02 +/- 0.04%); format: organism-based; conditions: in vivo, 336 h; in short: as §1
# Mus musculus [11] = test: Toxicity in ICR mouse assessed as reticulocyte level in serum at 150 mg/kg, po administered via gavage once daily for 14 days (reference value: 4.73 +/- 0.56%); format: organism-based; conditions: in vivo, 336 h; in short: as §2
# Mus musculus [12] = test: Toxicity in ICR mouse assessed as aspartate aminotransferase level in serum at 150 mg/kg, po administered via gavage once daily for 14 days (reference value: 111.44 +/- 32.76 U/L); format: organism-based; conditions: in vivo, 336 h; in short: as §1
# Mus musculus [13] = test: Toxicity in ICR mouse assessed as albumin level in serum at 150 mg/kg, po administered via gavage once daily for 14 days (reference value: 25.87 +/- 1.67 g/l); format: organism-based; conditions: in vivo, 336 h; in short: as §1
# Mus musculus [14] = test: Toxicity in ICR mouse assessed as blood urea nitrogen level in serum at 150 mg/kg, po administered via gavage once daily for 14 days (reference value: 10.44 +/- 1.77 mmol/L); format: organism-based; conditions: in vivo, 336 h; in short: as §1
# Mus musculus [15] = test: Toxicity in ICR mouse assessed as creatinine level in serum at 150 mg/kg, po administered via gavage once daily for 14 days (reference value: 25.22 +/- 3.42 umol/L); format: organism-based; conditions: in vivo, 336 h
# Mus musculus [16] = test: Toxicity in ICR mouse assessed as blood glucose level at 150 mg/kg, po administered via gavage once daily for 14 days (reference value: 3.64 +/- 0.79 umol/L); format: organism-based; conditions: in vivo, 336 h; in short: as §1
# Mus musculus [17] = test: Toxicity in ICR mouse assessed as total bilirubin level in serum at 150 mg/kg, po administered via gavage once daily for 14 days (reference value: 9.95 +/- 2.18 umol/L); format: organism-based; conditions: in vivo, 336 h
# Mus musculus [18] = test: Toxicity in ICR mouse assessed as total bile acid level at 150 mg/kg, po administered via gavage once daily for 14 days (reference value: 5.67 +/- 2.45 umol/L); format: organism-based; conditions: in vivo, 336 h
# Mus musculus [19] = test: Toxicity in ICR mouse assessed as triglyceride level at 150 mg/kg, po administered via gavage once daily for 14 days (reference value: 1.67 +/- 0.32 mmol/L); format: organism-based; conditions: in vivo, 336 h
# Mus musculus [20] = test: Toxicity in ICR mouse assessed as total cholesterol level at 150 mg/kg, po administered via gavage once daily for 14 days (reference value: 0.93 +/- 0.31 mmol/L); format: organism-based; conditions: in vivo, 336 h
# Mus musculus [21] = test: Toxicity in ICR mouse assessed as serum glutamate dehydrogenase level at 150 mg/kg, po administered via gavage once daily for 14 days (reference value: 13.78 +/- 2.86 U/L); format: organism-based; conditions: in vivo, 336 h
# Mus musculus [22] = test: Toxicity in ICR mouse assessed as heart weight at 150 mg/kg, po administered via gavage once daily for 14 days (reference value: 0.539 +/- 0.094 g); format: organism-based; conditions: in vivo, 336 h
# Mus musculus [23] = test: Toxicity in ICR mouse assessed as liver weight at 150 mg/kg, po administered via gavage once daily for 14 days (reference value: 4.365 +/- 0.222 g); format: organism-based; conditions: in vivo, 336 h
# Mus musculus [24] = test: Toxicity in ICR mouse assessed as spleen weight at 150 mg/kg, po administered via gavage once daily for 14 days (reference value: 0.355 +/- 0.1 g); format: organism-based; conditions: in vivo, 336 h
# Mus musculus [25] = test: Toxicity in ICR mouse assessed as thymus weight at 150 mg/kg, po administered via gavage once daily for 14 days (reference value: 0.289 +/- 0.081 g); format: organism-based; conditions: in vivo, 336 h
# Mus musculus [26] = test: Toxicity in ICR mouse assessed as ovary weight at 150 mg/kg, po administered via gavage once daily for 14 days (reference value: 0.079 +/- 0.007 g); format: organism-based; conditions: in vivo, 336 h
smiles,measurement,setting,value
COC(=O)N[C@H](C(=O)N1CCC[C@H]1C(=O)Nc1ccc([C@@H]2CC[C@@H](c3ccc(NC(=O)[C@@H]4CCCN4C(=O)[C@@H](NC(=O)OC)C(C)C)cc3)N2c2ccc(C(C)(C)C)cc2)cc1)C(C)C [OMBITASVIR],EC50,Nonstructural protein 5A,0.055 nM
CC[Si](CC)(CC)c1ccc(N2[C@H](c3ccc(NC(=O)[C@@H]4CCCN4C(=O)[C@@H](NC(=O)OC)C(C)C)cc3)CC[C@H]2c2ccc(NC(=O)[C@@H]3CCCN3C(=O)[C@@H](NC(=O)OC)C(C)C)cc2)cc1,Ratio IC50,[1],8.6
same,Ratio IC50,[2],7.6
same,Activity,Mus musculus [3],24 g
same,Activity,Mus musculus [4],Non-Toxic
same,Activity,Mus musculus [5],6.2 ×10⁹ /L
same,Activity,Mus musculus [6],1263.4 ×10⁹ /L
same,Activity,Mus musculus [7],33.12%
same,Activity,Mus musculus [8],52.54%
same,Activity,Mus musculus [9],12.44%
same,Activity,Mus musculus [10],0.02%
same,Activity,Mus musculus [11],3.88%
same,Activity,Mus musculus [12],110.6 U/L
same,Activity,Mus musculus [13],25.38 g/L
same,Activity,Mus musculus [14],10.16 mmol/L
same,Activity,Mus musculus [15],23.2 µmol/L
same,Activity,Mus musculus [16],4.18 mmol/L
same,Activity,Mus musculus [17],11.24 µmol/L
same,Activity,Mus musculus [18],10.5 µmol/L
same,Activity,Mus musculus [19],1.53 mmol/L
same,Activity,Mus musculus [20],0.85 mmol/L
same,Activity,Mus musculus [21],15.1 U/L
same,Activity,Mus musculus [22],0.567 g
same,Activity,Mus musculus [23],4.346 g
same,Activity,Mus musculus [24],0.345 g
same,Activity,Mus musculus [25],0.24 g
same,Activity,Mus musculus [26],0.097 g

# — ChEMBL document CHEMBL4196017, “Design, synthesis and identification of silicon-containing HCV NS5A inhibitors with pan-genotype activity” (Eur J Med Chem, 2018)
